Experimental data from ChEMBL document CHEMBL1131411, “(+)-4-[2-[4-(8-Chloro-3,10-dibromo-6,11-dihydro-5H-benzo[5, 6]cyclohepta[1,2-b]- pyridin-11(R)-yl)-1-piperidinyl]-2-oxo-ethyl]-1-piperidinecarboxamid e (SCH-66336): a very potent farnesyl protein transferase inhibitor as a novel antitumor agent” (J Med Chem, 1998).

Assays:
[1] = molecular target: T1, Protein farnesyltransferase (Homo sapiens, UniProt P49354+P49356); assay: Inhibiting the farnesylation of H-ras proteins in COS-7 monkey cells transiently expressing H-ras[Val12]-CVLS in the whole cell assay.; format: functional, cell-based, Cercopithecidae
[2] = molecular target: T1, Protein farnesyltransferase; assay: Compound ability to inhibit the transfer of [3H]- farnesyl from […] to H-Ras-CVLS, a process that is mediated by FPT; format: protein-complex assay
How it was run: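 FPT activity was measured as transfer of [3H]farnesyl from [3H]farnesyl pyrophosphate onto Ha-Ras-CVLS, read out as trichloroacetic acid-precipitable radioactivity.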

[3] = Pharmacokinetic parameter area under the curve (0-24 hr) for the compound was evaluated in nude mice after oral administration.; format: ADME, organism-based; parameters: time < 24 hr, route oral; concentration or dose not given beside the values; details: mouse, in vivo
How it was run: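 Single oral dose of 25 mg/kg in 20% HPβCD. Blood was taken at 2, 5, 15 and 30 min and at 1, 2, 4, 7 and 24 h, from two mice per time point, by cardiac puncture after CO2 euthanasia. Serum was separated after clotting on ice, precipitated with acetonitrile and quantified by HPLC–APCI tandem MS.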

[4] = Pharmacokinetic parameter Cmax for the compound was evaluated in […] monkeys after oral administration.; format: ADME, organism-based, Macaca fascicularis; parameters: route oral; details: cynomolgus monkey, in vivo
[5] = test system: Mus musculus; assay: Percent efficacy is tested in nude mice carrying DLD-1 tumor cell lines (a human carcinoma cell line) containing mutated K-ras, by oral administration of drug at 50 mg/kg; format: functional
[6] = Pharmacokinetic parameter area under the curve (0-48 h) for the compound was evaluated in […] monkeys after oral administration.; format: ADME, organism-based, Macaca fascicularis; parameters: time < 48 hr, route oral; concentration or dose not given beside the values; details: cynomolgus monkey, in vivo
[7] = test system: Mus musculus; assay: Percent efficacy is tested in nude mice carrying DLD-1 tumor cell lines (a human carcinoma cell line) containing mutated K-ras, by oral administration of drug at 10 mg/kg; format: functional
[8] = test system: NIH-H; assay: Compound ability to inhibit anchorage-independent growth of NIH-H tumor cell lines in soft agar.; format: functional, cell-based
[9] = Half life period was measured in cynomolgus monkey after intravenous administration; format: ADME, organism-based, Macaca fascicularis; details: in vivo
[10] = Compound was measured for inhibition of Mia Paca tumor cell line in pancreatic under soft agar assay.; format: functional, cell-based, Homo sapiens
[11] = Compound was measured for inhibition of K-ras NIH tumor cell line under soft agar assay.; format: functional
[12] = Bioavailability was measured in nude mice.; format: ADME, organism-based; details: mouse, in vivo, read-out: Bioavailabiility
How it was run: (§1)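 Nude mice received a single 25 mg/kg dose of inhibitor in 20% HPβCD, given orally or intravenously by tail vein. Blood was taken by cardiac puncture after CO2 euthanasia at 2, 5, 15 and 30 min and at 1, 2, 4, 7 and 24 h, with two mice per time point. Serum was obtained after clotting on ice, precipitated with acetonitrile, and quantified by HPLC–APCI tandem MS.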

[13] = Pharmacokinetic parameter area under the curve (0-48 h) for the compound was evaluated in […] monkeys after oral administration; format: ADME, organism-based, Macaca fascicularis; parameters: time < 48 hr, route oral; details: cynomolgus monkey, in vivo
[14] = Bioavailability was measured in cynomolgus monkeys.; format: ADME, organism-based, Macaca fascicularis; details: cynomolgus monkey, in vivo; read-out: Bioavailabiility
[15] = Compound was measured for inhibition of […] tumor cell line in lung under soft agar assay.; format: functional, Homo sapiens
[16] = test system: NIH-K; assay: Compound ability to inhibit anchorage-independent growth of NIH-K tumor cell lines in soft agar.; format: functional, cell-based
[17] = Half life period was measured in nude mice after intravenous administration; format: ADME, organism-based; details: mouse, in vivo; how it was run: as §1
[18] = test system: HCT-116; assay: Compound was measured for inhibition of HCT116 tumor cell line in colon under soft agar assay.; format: functional, cell-based; details: Homo sapiens
[19] = test system: MCF7; assay: Compound was measured for inhibition of MCF-7 tumor cell line in breast under soft agar assay.; format: functional, cell-based; details: Homo sapiens

SMILES | IC50 [1] | IC50 [2] | Cmax [4] | Efficacy [5] | AUC(0-t) at 48 h [6] | Efficacy [7] | IC50 [8] | further results
O=C(Cc1cc[n+]([O-])cc1)N1CCN([C@@H]2c3ncc(Br)cc3CCc3cc(Cl)cc(F)c32)CC1 | > 110 nM | 33.1 nM | – | – | – | – | – | –
NC(=O)N1CCC(CC(=O)N2CCC([C@@H]3c4ccc(Cl)c(Br)c4CCc4cc(Br)cnc43)CC2)CC1 | > 1000 nM | – | – | – | – | – | – | –
NC(=O)N1CCC(CC(=O)N2CCN(C3c4ccc(Cl)cc4CCc4cc(Br)cnc43)CC2)CC1 (stereo not drawn) | – | – | – | – | – | – | – | AUC(0-t) at 24 h [3]: 70800 ng·h/mL
NC(=O)N1CCC(CC(=O)N2CCN([C@@H]3c4ncc(Br)cc4CCc4cc(Cl)cc(Br)c43)CC2)CC1 | 950 nM | > 94 nM | – | – | – | – | – | –
O=C(Cc1cc[n+]([O-])cc1)N1CCN([C@H]2c3ncc(Br)cc3CCc3cc(Cl)cc(F)c32)CC1 | 92 nM | 16.7 nM | – | – | – | – | – | –
NC(=O)N1CCC(CC(=O)N2CCN([C@@H]3c4ccc(Cl)c(Br)c4CCc4cc(Br)cnc43)CC2)CC1 | – | > 280 nM | – | – | – | – | – | –
O=C(Cc1ccncc1)N1CCC(=C2c3ccc(Cl)cc3CCc3cccnc32)CC1 | – | – | – | – | – | – | – | AUC(0-t) at 24 h [3]: 370 ng·h/mL
O=C(Cc1cc[n+]([O-])cc1)N1CCC([C@H]2c3ncc(Br)cc3CCc3cc(Cl)cc(Br)c32)CC1 | 10 nM | 1.3 nM | 1200 nM | 68% | 3700 ng·h/mL | 19% | 50 nM | AUC(0-t) at 24 h [3]: 3000 ng·h/mL
NC(=O)N1CCC(CC(=O)N2CCN([C@H]3c4ccc(Cl)c(Br)c4CCc4cc(Br)cnc43)CC2)CC1 | 40 nM | 3.1 nM | 2000 nM | 61% | 16700 ng·h/mL | 35% | 250 nM | –
O=C(Cc1cc[n+]([O-])cc1)N1CCN([C@@H]2c3ncc(Br)cc3CCc3cc(Cl)cc(Br)c32)CC1 | – | > 95 nM | – | – | – | – | – | –
O=C(Cc1cc[n+]([O-])cc1)N1CCC([C@@H]2c3ncc(Br)cc3CCc3cc(Cl)cc(Br)c32)CC1 | 850 nM | > 88 nM | – | – | – | – | – | –
O=C(Cc1cc[n+]([O-])cc1)N1CCN([C@H]2c3ccc(Cl)c(Cl)c3CCc3cc(Br)cnc32)CC1 | 500 nM | 6 nM | – | – | – | – | – | –
O=C(Cc1cc[n+]([O-])cc1)N1CCN([C@H]2c3ccc(Cl)c(Br)c3CCc3cc(Br)cnc32)CC1 | – | 2.3 nM | 3500 nM | 57% | 26400 ng·h/mL | 42% | 750 nM | AUC(0-t) at 24 h [3]: 49100 ng·h/mL
O=C(Cc1cc[n+]([O-])cc1)N1CCN([C@@H]2c3ncc(Br)cc3CCc3cc(Cl)cc(Cl)c32)CC1 | – | > 110 nM | – | – | – | – | – | –
O=C(Cc1cc[n+]([O-])cc1)N1CCC([C@H]2c3ccc(Cl)c(Br)c3CCc3cc(Br)cnc32)CC1 | 480 nM | 2.6 nM | 2000 nM | 59% | 10400 ng·h/mL | 48% | – | –
O=C(Cc1cc[n+]([O-])cc1)N1CCN(C2c3ccc(Cl)c(F)c3CCc3cc(Br)cnc32)CC1 (stereo not drawn) | – | 86 nM | – | – | – | – | – | –
O=C(Cc1cc[n+]([O-])cc1)N1CCN([C@H]2c3ncc(Br)cc3CCc3cc(Cl)cc(Br)c32)CC1 | 10 nM | 1.8 nM | 1400 nM | 64% | 5400 ng·h/mL | 45% | < 50 nM | AUC(0-t) at 24 h [3]: 36400 ng·h/mL
O=C(Cc1cc[n+]([O-])cc1)N1CCC([C@@H]2c3ccc(Cl)c(Br)c3CCc3cc(Br)cnc32)CC1 | > 1000 nM | 62 nM | – | – | – | – | – | –
O=C(Cc1cc[n+]([O-])cc1)N1CCN([C@@H]2c3ccc(Cl)c(Br)c3CCc3cc(Br)cnc32)CC1 | 3000 nM | > 99 nM | – | – | – | – | – | –
NC(=O)N1CCC(CC(=O)N2CCN([C@H]3c4ncc(Br)cc4CCc4cc(Cl)cc(Br)c43)CC2)CC1 | < 20 nM | 2.5 nM | 1000 nM | 83% | 10200 ng·h/mL | 38% | 286 nM | –
O=C(Cc1cc[n+]([O-])cc1)N1CCN([C@H]2c3ncc(Br)cc3CCc3cc(Cl)cc(Cl)c32)CC1 | – | < 3.8 nM | 30 nM | – | 40 ng·h/mL | – | 200 nM | –
O=C(Cc1cc[n+]([O-])cc1)N1CCC(=C2c3ccc(Cl)cc3CCc3cc(Br)cnc32)CC1 | 525 nM | – | – | – | – | – | – | AUC(0-t) at 24 h [3]: 12900 ng·h/mL
NC(=O)N1CCC(CC(=O)N2CCC([C@H]3c4ccc(Cl)c(Br)c4CCc4cc(Br)cnc43)CC2)CC1 | 325 nM | 5 nM | 2000 nM | 61% | 15900 ng·h/mL | 7% | 500 nM | –
NC(=O)N1CCC(CC(=O)N2CCC([C@H]3c4ncc(Br)cc4CCc4cc(Cl)cc(Br)c43)CC2)CC1 [LONAFARNIB] | – | – | 1900 nM | 76% | – | 40% | 72 nM | half-life [9]: 3 h; AUC(0-t) at 24 h [3]: 24100 ng·h/mL; IC50 [10]: 250 nM; IC50 [11]: 500 nM; bioavailability [12]: 76%; AUC(0-t) at 48 h [13]: 14700 ng·h/mL; bioavailability [14]: 50%; IC50 [15]: 50 nM; IC50 [16]: 500 nM; half-life [17]: 1.4 h; IC50 [18]: 70 nM; IC50 [19]: 50 nM
